Source: ChEMBL document CHEMBL3621064, “Fungal metabolite ophiobolin A as a promising anti-glioma agent: In vivo evaluation, structure-activity relationship and unique pyrrolylation of primary amines” (Bioorg Med Chem Lett, 2015)
Calls of active or inactive are those of the source. The calls are words filed in the database; no cut-off is given here.

How the values were obtained:
[1] = tested on: A549; experiment: Antiproliferative activity against human A549 cells by MTT assay; format: functional
Summary of the method: (§1)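 Cell lines grown in RPMI with 10% heat-inactivated fetal calf serum, 4 mM glutamine, gentamicin, penicillin and streptomycin. Growth inhibition by colorimetric MTT assay across a five-line panel: U373 GBM, A549 NSCLC and SKMEL-28 melanoma (apoptosis-resistant), plus Hs683 oligodendroglioma and MCF-7 breast (apoptosis-sensitive).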

[2] = tested on: MCF7; experiment: Antiproliferative activity against human MCF7 cells by MTT assay; format: functional; summary of the method: as §1
[3] = Antiproliferative activity against human Hs683 cells by MTT assay; format: functional; settings: Hs 683; summary of the method: as §1
[4] = Antiproliferative activity against human U373 cells by MTT assay; format: functional, U-373MG ATCC; settings: U373 MG; summary of the method: as §1
[5] = tested on: SK-MEL-28; experiment: Antiproliferative activity against human SK-MEL-28 cells by MTT assay; format: functional; summary of the method: as §1
[6] = Growth inhibition of human NCI60 cells; format: functional
[7] = tested on: U-251; experiment: Antitumor activity against luciferase expressing human U251 cells xenografted in mouse assessed as increase in mouse survival at 10 mg/kg, ip dosed as 3 doses per week for 21 days; format: functional, organism-based
Summary of the method: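 Orthotopic mouse GBM model inoculated with 1×10^6 U251-LUC cells; 10 mg/kg IP 3x per week for 21 days, 0.9% saline vehicle control; mice without signs of GBM sacrificed on day 100 after inoculation and counted as long-term survivors; survival monitored.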

[8] = tested on: U-251; experiment: Antitumor activity against luciferase expressing human U251 cells xenografted in mouse assessed as inhibition of tumor growth at 10 mg/kg, ip dosed as 3 doses per week for 21 days; format: functional, organism-based
Summary of the method: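 Orthotopic U251-luciferase human GBM tumors in mice; 10 mg/kg IP 3x weekly for 21 days versus 0.9% saline vehicle; relative tumor growth followed by temporal bioluminescence imaging.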

[9] = tested on: Brain; experiment: Drug level in brain tumor of luciferase expressing human U251 cells xenografted mouse dosed intravenously and measured after 15 mins; format: ADME, organism-based, U-251; settings: in vivo, iv, 0.25 h
Summary of the method: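 Single intravenous injection into lateral tail vein of a mouse bearing a brain tumor; brain tumor extract taken 15 min post administration and analysed for intact compound.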

Compound | GI50 [1] [µM] | GI50 [2] [µM] | GI50 [3] [µM] | GI50 [4] [µM] | GI50 [5] [µM] | GI50 [6] [µM] | Activity [7] | TGI [8] | Drug uptake [9]
CCOC(C)(C)[C@@H](Br)[C@H]1C[C@H](C)[C@]2(CC[C@]3(C)C[C@H]4[C@H](C(=O)C[C@@]4(C)O)/C(C=O)=C\C[C@H]32)O1 | 0.9 | 1.2 | 0.9 | 1.2 | 0.6 | – | – | – | –
C#CCOC(C)(C)[C@@H](Br)[C@H]1C[C@H](C)[C@]2(CC[C@]3(C)C[C@H]4[C@H](C(=O)C[C@@]4(C)O)/C(C=O)=C\C[C@H]32)O1 | 0.8 | 0.8 | 0.6 | 1.4 | 0.6 | – | – | – | –
COC(=O)/C=C/C1=C/C[C@@H]2[C@](C)(CC[C@@]23O[C@@H](C=C(C)C)C[C@@H]3C)C[C@H]2[C@@H]1C(=O)C[C@@]2(C)O | 59 | 43 | 59 | 86 | 86 | – | – | – | –
CC(=O)N[C@@H](CCCCn1cc2c3c1C[C@@](C)(O)[C@H]3C[C@@]1(C)CC[C@@]3(O[C@@H](C=C(C)C)C[C@@H]3C)[C@@H]1/C=C\2)C(=O)O | > 100 | > 100 | > 100 | > 100 | > 100 | – | – | – | –
CC(C)=C[C@H]1C[C@H](C)[C@]2(CC[C@]3(C)C[C@H]4[C@H](C(=O)C[C@@]4(C)O)/C(C=O)=C\C[C@H]32)O1 [OPHIOBOLIN A] | 0.1 | 0.06 | 0.02 | 0.06 | 0.05 | 0.07 | Active | Active | Active
CC(C)=C[C@H]1C[C@H](C)[C@]2(CC[C@]3(C)C[C@H]4c5c(cn(Cc6ccccc6)c5C[C@@]4(C)O)/C=C\[C@H]32)O1 | 51 | 40 | 46 | 69 | 58 | – | – | – | –
CC(C)=C[C@H]1C[C@H](C)[C@]2(CC[C@]3(C)C[C@H]4c5c(cn(CCCCCCn6cc7c8c6C[C@@](C)(O)[C@H]8C[C@@]6(C)CC[C@@]8(O[C@@H](C=C(C)C)C[C@@H]8C)[C@@H]6/C=C\7)c5C[C@@]4(C)O)/C=C\[C@H]32)O1 | 26 | 14 | 25 | 30 | 24 | – | – | – | –
CCCO[C@H]1O[C@@]2(OCCC)C[C@@](C)(O)[C@H]3C[C@@]4(C)CC[C@@]5(O[C@@H](C=C(C)C)C[C@@H]5C)[C@@H]4C/C=C/1[C@H]32 | 0.3 | 0.2 | 0.2 | 0.4 | 0.2 | – | – | – | –
C[C@H]1C[C@H]([C@H](Br)C(C)(C)OCc2cn(Cc3ccccc3)nn2)O[C@@]12CC[C@]1(C)C[C@H]3[C@H](C(=O)C[C@@]3(C)O)/C(C=O)=C\C[C@H]12 | 1.2 | 1.2 | 0.8 | 3.4 | 1 | – | – | – | –
CCOC1O[C@@]2(OCC)C[C@@](C)(O)[C@H]3C[C@@]4(C)CC[C@@]5(O[C@@H](C=C(C)C)C[C@@H]5C)[C@@H]4C/C=C/1[C@H]32 (mixture of isomers) | 0.3 | 0.2 | 0.2 | 0.4 | 0.1 | – | – | – | –
C[C@H]1C[C@H](C2OC2(C)C)O[C@@]12CC[C@]1(C)C[C@H]3[C@H](C(=O)C[C@@]3(C)O)/C(C=O)=C\C[C@H]12 (mixture of isomers) | 0.6 | 0.6 | 0.4 | 0.6 | 0.4 | – | – | – | –
C#CCCCOC(=O)/C=C/C1=C/C[C@@H]2[C@](C)(CC[C@@]23O[C@@H](C=C(C)C)C[C@@H]3C)C[C@H]2[C@@H]1C(=O)C[C@@]2(C)O | 15 | 12 | 12 | 20 | 23 | – | – | – | –
CC(C)=C[C@H]1C[C@H](C)[C@]2(CC[C@]3(C)C[C@H]4[C@H](C(=O)C[C@@]4(C)O)C(/C=C/C#N)=C\C[C@H]32)O1 | 27 | 26 | 22 | 27 | 28 | – | – | – | –
CO[C@H]1O[C@@]2(OC)C[C@@](C)(O)[C@H]3C[C@@]4(C)CC[C@@]5(O[C@@H](C=C(C)C)C[C@@H]5C)[C@@H]4C/C=C/1[C@H]32 | 0.3 | 0.4 | 0.4 | 0.4 | 0.3 | – | – | – | –
CC(=O)O[C@]1(C)Cc2occ3c2[C@@H]1C[C@@]1(C)CC[C@@]2(O[C@@H](C=C(C)C)C[C@@H]2C)[C@@H]1/C=C\3 | 6 | 13 | 11 | 8 | 6 | – | – | – | –
CC(=O)N[C@@H](CCCC/N=C/C1=C/C[C@@H]2[C@](C)(CC[C@@]23O[C@@H](C=C(C)C)C[C@@H]3C)C[C@H]2[C@@H]1C(=O)C[C@@]2(C)O)C(=O)O | 3 | 4 | 3 | 4 | 3 | – | – | – | –
CC(C)=C[C@H]1C[C@H](C)[C@]2(CC[C@]3(C)C[C@H]4c5c(cn(CCc6ccc(O)cc6)c5C[C@@]4(C)O)/C=C\[C@H]32)O1 | 35 | 23 | 33 | 54 | 33 | – | – | – | –
C#CCCCCOC(C)(C)[C@@H](Br)[C@H]1C[C@H](C)[C@]2(CC[C@]3(C)C[C@H]4[C@H](C(=O)C[C@@]4(C)O)/C(C=O)=C\C[C@H]32)O1 | 1 | 1.4 | 0.8 | 2.2 | 0.6 | – | – | – | –
CC(C)=C[C@H]1C[C@H](C)[C@]2(CC[C@]3(C)C[C@H]4c5c(cnnc5C[C@@]4(C)O)CC[C@H]32)O1 | 34 | 27 | 29 | 30 | 29 | – | – | – | –
CC(C)=C[C@H]1C[C@H](C)[C@]2(CC[C@]3(C)C[C@@H]4C(C)=CC(=O)[C@H]4/C(C=O)=C\C[C@H]32)O1 [3-ANHYDRO-6-EPI-OPHIOBOLIN A] | 9 | 10 | 8 | 18 | 8 | – | – | – | –
